{"source": "ChEMBL document CHEMBL1811870", "about": "“Synthesis, gp120 binding and anti-HIV activity of fatty acid esters of 1,1-linked disaccharides” (Bioorg Med Chem, 2011)", "note": "The source made the active and inactive calls. No cut-off for these calls is given here.", "data": [{"system": "not listed separately", "assay": "Critical micelle concentration of the compound", "assay_type": "physicochemical", "conditions": "not given", "in_short": "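Glycolipid stocks in hexane:chloroform:ethanol (11:5:4) were injected 1:1000 into water, with surface tension recorded continuously on a microtensiometer. CMC was taken as the concentration above which surface tension no longer fell. Measured in triplicate.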", "units": {"CMC": "µM"}, "values": [{"smiles": "CCCCCCCCCCCCCCCC(=O)O[C@@H]1[C@H](O)[C@@H](O[C@@H]2O[C@H](CO)[C@H](O)[C@H](O)[C@H]2O)O[C@H](CO)[C@H]1O", "CMC": 12}, {"smiles": "CCCCCCCCCCCCCCCC(=O)OC[C@H]1O[C@H](O[C@@H]2O[C@H](CO)[C@H](O)[C@H](O)[C@H]2O)[C@@H](O)[C@@H](O)[C@@H]1O", "CMC": 9.8}, {"smiles": "CCCCCCCCCCCCCCCC(=O)OC[C@H]1O[C@H](O[C@@H]2O[C@H](CO)[C@@H](O)[C@H](O)[C@H]2O)[C@@H](O)[C@@H](O)[C@@H]1O", "CMC": 10}, {"smiles": "CCCCCCCCCCCCCCCC(=O)OC[C@H]1O[C@H](OC)[C@@H](O)[C@@H](O)[C@@H]1O", "CMC": 13}]}, {"system": "Human immunodeficiency virus", "assay": "Antiviral activity against HIV NL-Lai infected in human TZM-bl cells assessed as inhibition of viral infection at 100 uM treated before viral infection measured after 24 hrs by luciferase assay", "assay_type": "functional, organism-based", "conditions": "not given", "in_short": "(§1)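 TZM-bl cells infected with NL-Lai (X4) virus. Compounds at 100 μM were given either before infection or 4 h after infection. In the post-infection arm, unbound virus was washed off with PBS and fresh medium containing compound was added. T20 and AMD3100 controls were used at 2 μM. Luciferase was read 24 h later. Mean ± SD of triplicates.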", "values": [{"smiles": "CCCCCCCCCCCCCCCCO[C@@H]1O[C@H](CO)C(O)[C@H](O)[C@H]1O", "note": "(single isomer, unassigned)", "inhibition": "Active"}, {"smiles": "c1cc(CN2CCCNCCNCCCNCC2)ccc1CN1CCCNCCNCCCNCC1", "inhibition": "Active"}, {"smiles": "CCCCCCCCCCCCCCCC(=O)O[C@@H]1[C@H](O)[C@@H](O[C@@H]2O[C@H](CO)[C@H](O)[C@H](O)[C@H]2O)O[C@H](CO)[C@H]1O", "inhibition": "Active"}, {"smiles": "CCCCCCCCCCCCCCCC(=O)OC[C@H]1O[C@H](O[C@H]2O[C@H](CO)[C@H](O)[C@H](O)[C@H]2O)[C@@H](O)[C@@H](O)[C@@H]1O", "inhibition": "Active"}, {"smiles": "CCCCCCCCCCCCCCCC(=O)OC[C@H]1O[C@H](O[C@@H]2O[C@H](CO)[C@@H](O)[C@H](O)[C@H]2O)[C@@H](O)[C@@H](O)[C@@H]1O", "inhibition": "Active"}]}, {"system": "Human immunodeficiency virus", "assay": "Antiviral activity against HIV NL-Lai infected in human TZM-bl cells assessed as inhibition of viral infection after 24 hrs by luciferase assay", "assay_type": "functional, organism-based", "conditions": "Human immunodeficiency virus 1, NL-Lai", "in_short": "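TZM-bl cells (2×10^4/well) adhered overnight, then infected with X4 NL-Lai virus (from 293T transfection, titered on TZM-bl) with 20 μg/mL DEAE dextran and serial dilutions of compound. Luciferase read 24 h post infection and normalized to virus-only wells. IC50 taken from curve fit of data pooled from at least three independent experiments.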", "units": {"IC50": "µM"}, "values": [{"smiles": "CCCCCCCCCCCCCCCCO[C@@H]1O[C@H](CO)C(O)[C@H](O)[C@H]1O", "note": "(single isomer, unassigned)", "IC50": 43.5}, {"smiles": "CCCCCCCCCCCCCCCC(=O)O[C@@H]1[C@H](O)[C@@H](O[C@@H]2O[C@H](CO)[C@H](O)[C@H](O)[C@H]2O)O[C@H](CO)[C@H]1O", "IC50": 76}, {"smiles": "CCCCCCCCCCCCCCCC(=O)OC[C@H]1O[C@H](O[C@@H]2O[C@H](CO)[C@H](O)[C@H](O)[C@H]2O)[C@@H](O)[C@@H](O)[C@@H]1OC(=O)CCCCCCCCCCCCCCC", "IC50": "> 100"}, {"smiles": "CCCCCCCCCCCCCCCC(=O)OC[C@H]1O[C@H](O[C@@H]2O[C@H](CO)[C@H](O)[C@H](O)[C@H]2O)[C@@H](O)[C@@H](O)[C@@H]1O", "IC50": "> 100"}, {"smiles": "CCCCCCCCCCCCCCCC(=O)OC[C@H]1O[C@H](O[C@H]2O[C@H](CO)[C@H](O)[C@H](O)[C@H]2O)[C@@H](O)[C@@H](O)[C@@H]1O", "IC50": 48.4}, {"smiles": "CCCCCCCCCCCCCCCC(=O)OC[C@H]1O[C@H](O[C@@H]2O[C@H](CO)[C@@H](O)[C@H](O)[C@H]2O)[C@@H](O)[C@@H](O)[C@@H]1O", "IC50": 52.5}, {"smiles": "CCCCCCCCCCCC(=O)OCC(O)CO", "note": "(centres undefined) [GLYCEROL MONOLAURATE]", "IC50": "> 100"}, {"smiles": "CCCCCCCCCCCCCCCC(=O)OC[C@H]1O[C@H](OC)[C@@H](O)[C@@H](O)[C@@H]1OC(=O)CCCCCCCCCCCCCCC", "IC50": "> 100"}, {"smiles": "CCCCCCCCCCCCCCCC(=O)OC[C@H]1O[C@H](OC)[C@@H](O)[C@@H](O)[C@@H]1O", "IC50": "> 100"}]}, {"system": "Human immunodeficiency virus", "assay": "Antiviral activity against HIV NL-Lai infected in human TZM-bl cells assessed as inhibition of viral infection at 100 uM treated 4 hrs after viral infection measured after 24 hrs by luciferase assay", "assay_type": "functional, organism-based", "conditions": "not given", "in_short": "as §1", "values": [{"smiles": "CCCCCCCCCCCCCCCCO[C@@H]1O[C@H](CO)C(O)[C@H](O)[C@H]1O", "note": "(single isomer, unassigned)", "inhibition": "inactive"}, {"smiles": "c1cc(CN2CCCNCCNCCCNCC2)ccc1CN1CCCNCCNCCCNCC1", "inhibition": "inactive"}, {"smiles": "CCCCCCCCCCCCCCCC(=O)O[C@@H]1[C@H](O)[C@@H](O[C@@H]2O[C@H](CO)[C@H](O)[C@H](O)[C@H]2O)O[C@H](CO)[C@H]1O", "inhibition": "inactive"}, {"smiles": "CCCCCCCCCCCCCCCC(=O)OC[C@H]1O[C@H](O[C@H]2O[C@H](CO)[C@H](O)[C@H](O)[C@H]2O)[C@@H](O)[C@@H](O)[C@@H]1O", "inhibition": "inactive"}, {"smiles": "CCCCCCCCCCCCCCCC(=O)OC[C@H]1O[C@H](O[C@@H]2O[C@H](CO)[C@@H](O)[C@H](O)[C@H]2O)[C@@H](O)[C@@H](O)[C@@H]1O", "inhibition": "inactive"}]}, {"system": "Human immunodeficiency virus 1", "assay": "Binding affinity to HIV1 3B R15K V3 loop of gp-120 using monomolecular film after 2 to 3 hrs by microtensiometer analysis", "conditions": "not given", "in_short": "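Glycolipid monolayers spread from hexane-chloroform-ethanol onto a pure water subphase at various initial surface pressures, with 5 min allowed for solvent evaporation, at 20°C ± 1°C. Critical pressure of insertion extrapolated to zero Δπ; surface pressure accuracy ± 0.25 mN/m.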", "units": {"CPI": "mN/meter"}, "values": [{"smiles": "CCCCCCCCCCCCCCCC(=O)O[C@@H]1[C@H](O)[C@@H](O[C@@H]2O[C@H](CO)[C@H](O)[C@H](O)[C@H]2O)O[C@H](CO)[C@H]1O", "CPI": 18}, {"smiles": "CCCCCCCCCCCCC/C=C/[C@@H](O)[C@H](CO[C@@H]1O[C@H](CO)[C@H](O)[C@H](O)[C@H]1O)NC(=O)C(O)CCCCCCCCCCCCCCCCCCCCCC", "note": "(some centres undefined)", "CPI": 22}, {"smiles": "CCCCCCCCCCCCCCCC(=O)OC[C@H]1O[C@H](O[C@@H]2O[C@H](CO)[C@H](O)[C@H](O)[C@H]2O)[C@@H](O)[C@@H](O)[C@@H]1OC(=O)CCCCCCCCCCCCCCC", "CPI": 18}, {"smiles": "CCCCCCCCCCCCCCCC(=O)OC[C@H]1O[C@H](O[C@@H]2O[C@H](CO)[C@H](O)[C@H](O)[C@H]2O)[C@@H](O)[C@@H](O)[C@@H]1O", "CPI": 18}, {"smiles": "CCCCCCCCCCCCCCCC(=O)OC[C@H]1O[C@H](O[C@@H]2O[C@H](CO)[C@@H](O)[C@H](O)[C@H]2O)[C@@H](O)[C@@H](O)[C@@H]1O", "CPI": 18}, {"smiles": "CCCCCCCCCCCCCCCC(=O)OC[C@H]1O[C@H](OC)[C@@H](O)[C@@H](O)[C@@H]1OC(=O)CCCCCCCCCCCCCCC", "CPI": 18}, {"smiles": "CCCCCCCCCCCCCCCC(=O)OC[C@H]1O[C@H](OC)[C@@H](O)[C@@H](O)[C@@H]1O", "CPI": 18}]}, {"system": "not listed separately", "assay": "Cytotoxicity against human TZM-bl cells up to 200 uM after 24 hrs by MTS assay", "assay_type": "cell-based", "conditions": "not given", "in_short": "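TZM-bl cells were seeded and left overnight, then exposed to serial dilutions starting at 200 μM for 24 h. MTS dye reduction was read as OD at 490 nm and normalized to cells in medium only.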", "values": [{"smiles": "CCCCCCCCCCCCCCCCO[C@@H]1O[C@H](CO)C(O)[C@H](O)[C@H]1O", "note": "(single isomer, unassigned)", "Activity": "Non-toxic"}, {"smiles": "CCCCCCCCCCCCCCCC(=O)O[C@@H]1[C@H](O)[C@@H](O[C@@H]2O[C@H](CO)[C@H](O)[C@H](O)[C@H]2O)O[C@H](CO)[C@H]1O", "Activity": "Non-toxic"}, {"smiles": "CCCCCCCCCCCCC/C=C/[C@@H](O)[C@H](CO[C@@H]1O[C@H](CO)[C@H](O)[C@H](O)[C@H]1O)NC(=O)C(O)CCCCCCCCCCCCCCCCCCCCCC", "note": "(some centres undefined)", "Activity": "Non-toxic"}, {"smiles": "CCCCCCCCCCCCCCCC(=O)OC[C@H]1O[C@H](O[C@@H]2O[C@H](CO)[C@H](O)[C@H](O)[C@H]2O)[C@@H](O)[C@@H](O)[C@@H]1OC(=O)CCCCCCCCCCCCCCC", "Activity": "Non-toxic"}, {"smiles": "CCCCCCCCCCCCCCCC(=O)OC[C@H]1O[C@H](O[C@@H]2O[C@H](CO)[C@H](O)[C@H](O)[C@H]2O)[C@@H](O)[C@@H](O)[C@@H]1O", "Activity": "Non-toxic"}, {"smiles": "CCCCCCCCCCCCCCCC(=O)OC[C@H]1O[C@H](O[C@H]2O[C@H](CO)[C@H](O)[C@H](O)[C@H]2O)[C@@H](O)[C@@H](O)[C@@H]1O", "Activity": "Non-toxic"}, {"smiles": "CCCCCCCCCCCCCCCC(=O)OC[C@H]1O[C@H](O[C@@H]2O[C@H](CO)[C@@H](O)[C@H](O)[C@H]2O)[C@@H](O)[C@@H](O)[C@@H]1O", "Activity": "Non-toxic"}, {"smiles": "CCCCCCCCCCCCCCCC(=O)OC[C@H]1O[C@H](OC)[C@@H](O)[C@@H](O)[C@@H]1OC(=O)CCCCCCCCCCCCCCC", "Activity": "Non-toxic"}, {"smiles": "CCCCCCCCCCCCCCCC(=O)OC[C@H]1O[C@H](OC)[C@@H](O)[C@@H](O)[C@@H]1O", "Activity": "Non-toxic"}]}]}
